Data from ChEMBL document CHEMBL1122440, “2'-O-nitro-1-beta-D-arabinofuranosylcytosine. A new derivative of 1-beta-D-arabinofuranosylcytosine that resists enzymatic deamination and has antileukemic activity” (J Med Chem, 1983).

How the values were obtained:
L1210 [1] = assay: Antileukemic activity against L1210 leukemia cells in female B6D2F1/J mice at 93 mg/kg dose(Mean increased life span, calculated as (T/C-1)X100); format: functional, Mus musculus
How it was run: (§1)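 Female B6D2F1/J mice (about 20 g) inoculated ip on day 0 with ascites fluid containing 10^6 L1210 cells. Starting 24 h later, hydrochloride salt given ip daily for 7 consecutive days in water (neutralized with 1 N NaOH when necessary), 0.01 mL/g body weight. Five mice per dose. Life span reported as mean ± 1 SD. Increased life span calculated as (T/C - 1) × 100 against untreated controls.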

CCRF-CEM = assay: Cytotoxicity against CCRF-CEM human leukemic lymphoblastoid cell lines; format: functional, cell-based
L1210 [2] = assay: Antileukemic activity against L1210 leukemia cells in female B6D2F1/J mice at 93 mg/kg dose (post inoculation life span, days); format: functional, Mus musculus; how it was run: as §1
CCRF-CEM/ara-C = assay: Cytotoxicity against CCRF-CEM/ara-C human leukemic lymphoblastoid cell lines; format: functional, cell-based
How it was run: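 Ara-C-resistant subline of CCRF-CEM human leukemic lymphoblasts, deficient in deoxycytidine kinase activity. Growth inhibition measured in culture.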

L1210 [3] = assay: Antileukemic activity against L1210 leukemia cells in female B6D2F1/J mice at 208 mg/kg dose(Mean increased life span, calculated as […]; format: functional, Mus musculus; how it was run: as §1
L1210 [4] = assay: Antileukemic activity against L1210 leukemia cells in female B6D2F1/J mice at 156 mg/kg dose(Mean increased life span, calculated as (T/C-1)X100); format: functional, Mus musculus; how it was run: as §1
L1210 [5] = assay: Antileukemic activity against L1210 leukemia cells in female B6D2F1/J mice at 34 mg/kg dose(Mean increased life span, calculated as (T/C-1)X100); format: functional, Mus musculus; how it was run: as §1
L1210 [6] = assay: Antileukemic activity against L1210 leukemia cells in female B6D2F1/J mice at 56 mg/kg dose (post inoculation life span, days); format: functional, Mus musculus; how it was run: as §1
MOLT-4 = assay: Cytotoxicity against MOLT-4 human leukemic lymphoblastoid cell lines; format: functional, cell-based
L1210 [7] = assay: Antileukemic activity against L1210 leukemia cells in female B6D2F1/J mice at 156 mg/kg dose (post inoculation life span, days); format: functional, Mus musculus; how it was run: as §1
L1210 [8] = assay: Antileukemic activity against L1210 leukemia cells in female B6D2F1/J mice at 208 mg/kg dose (post inoculation life span, days); format: functional, Mus musculus; how it was run: as §1
L1210 [9] = assay: Antileukemic activity against L1210 leukemia cells in female B6D2F1/J mice at 56 mg/kg dose(Mean increased life span, calculated as (T/C-1)[…]); format: functional, Mus musculus; how it was run: as §1
L1210 [10] = assay: Antileukemic activity against L1210 leukemia cells in female B6D2F1/J mice at 34 mg/kg dose (post inoculation life span, days); format: functional, Mus musculus; how it was run: as §1
RPMI 6410 = assay: Cytotoxicity against RPMI-6410 human leukemic lymphoblastoid cell lines; format: functional, cell-based
L1210 [11] = assay: Antileukemic activity against L1210 leukemia cells in female B6D2F1/J mice at 56 mg/kg dose(Mean increased life span, calculated as (T/C-1)X100); format: functional, Mus musculus; how it was run: as §1
L1210 [12] = assay: Antileukemic activity against L1210 leukemia cells in female B6D2F1/J mice at 208 mg/kg dose(Mean increased life span, calculated as (T/C-1)X100); format: functional, Mus musculus; how it was run: as §1

Structure (SMILES)	Mean increased life span (L1210 [1]) [%]	IC50 (CCRF-CEM) [µM]	Life span (L1210 [2]) [days]	IC50 (CCRF-CEM/ara-C) [µM]	Mean increased life span (L1210 [3]) [%]	Mean increased life span (L1210 [4]) [%]	Mean increased life span (L1210 [5]) [%]	Life span (L1210 [6]) [days]	IC50 (MOLT-4) [µM]	Life span (L1210 [7]) [days]	Life span (L1210 [8]) [days]	Mean increased life span (L1210 [9]) [%]	Life span (L1210 [10]) [days]	IC50 (RPMI 6410) [µM]	Mean increased life span (L1210 [11]) [%]	Mean increased life span (L1210 [12]) [%]
Nc1ccn([C@@H]2O[C@H](CO)[C@@H](O)[C@@H]2O[N+](=O)[O-])c(=O)n1	71	0.6	10.8	1000	162	118	17	10.4	0.4	13.8	16.6	64	7.4	6	–	–
Nc1ccn([C@@H]2O[C@H](CO)[C@@H](O)[C@@H]2O)c(=O)n1 [CYTARABINE]	128	0.02	14	100	–	157	102	13	0.01	16.25	16.6	–	12.8	0.06	105	162
